The results in this text go back to ChEMBL document CHEMBL1131024, “N-Arylalkyl pseudopeptide inhibitors of farnesyltransferase” (J Med Chem, 1998).

Molecules are shown by their SMILES. Converted amounts (≈) assume the structure as drawn.

Test [1] deals with Protein farnesyltransferase (Homo sapiens, UniProt P49354+P49356). Description: Inhibition of [3H]FPP incorporation into recombinant human Ha-Ras by Farnesyltransferase. The class given is protein-complex assay. A digest of the protocol:
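FTase, either purified from bovine brain or homogeneous human recombinant, transferred [³H]FPP onto recombinant Ha-Ras. Total protein was acid-precipitated and protein-bound FPP was counted by scintillation. IC50 is the concentration inhibiting 50% of [³H]FPP incorporation.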

Test [2] has as its target Geranylgeranyl transferase type I (Bos taurus, UniProt P29702+Q5EAD5). Description: Inhibition of bovine Geranylgeranyl transferase type I. The class given is protein-complex assay.
In test [3] the test system is NIH3T3. Description: Highest nontoxic concentration in NIH3T3 cells by MTT staining. The test is classed as functional, Mus musculus. Put shortly:
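NIH 3T3 cells were exposed to compound for 48 h, and viability was read by MTT staining. The endpoint is the highest concentration the cells tolerated.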

The target in test [4] is Protein farnesyltransferase (Mus musculus, UniProt Q61239+Q8K2I1). Briefly: Inhibition of post-translational processing of v-Ras protein in NIH3T3 cells. The class given is functional, cell-based. Put shortly: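 v-ras-transformed NIH 3T3 cells were incubated 24 h with compound or solvent control and labeled with [³⁵S]methionine over the final 20 h. Processed (farnesylated) Ras was resolved by SDS-PAGE. Lovastatin at 15 µM served as positive control.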

The subject of test [5] is Rat1. Briefly: Inhibition of colony formation in Rat 1-v-ras-transformed cells in soft agar. The class given is functional. A digest of the protocol: (§1)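 Rat1 cells transformed by v-ras or v-raf were grown in soft agar for about 2 weeks, fed twice weekly. MIC is the minimum concentration reducing colony size and number relative to vehicle-treated controls.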
Test [6] relates to Rat1. Briefly: Inhibition of colony formation in Rat 1-v-raf-transformed cells in soft agar. The test is classed as functional. A digest of the protocol: as §1
For test [7], the target named is T1, Protein farnesyltransferase (Bos taurus, UniProt P29702+P49355). Briefly: Inhibition of bovine brain Farnesyltransferase at 1 nM. Put shortly:
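Bovine brain FTase at approximately 1 nM transferred [³H]FPP onto recombinant human Ha-Ras. Acid-precipitated protein-bound label was counted by scintillation. IC50 is the concentration giving 50% inhibition of incorporation.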

In test [8] the target is T1, Protein farnesyltransferase. Briefly: Inhibition of bovine brain Farnesyltransferase at 10 pM. Conditions: in the assay text read “at approximately 1 nM” for “at 10 pM”.

For the molecule `CC[C@@H](C)[C@@H](CN(C)[C@@H](Cc1ccccc1)C(=O)N[C@@H](CCO)C(=O)O)NC[C@@H](N)CS`, in test [1], the 50% inhibitory concentration (IC50) amounted to 1600 nM.

Turning to `CCC[C@@H](C(=O)N[C@@H](CCO)C(=O)O)N(C)C[C@@H](NC[C@@H](N)CS)[C@H](C)CC`, the IC50 amounted to 21 nM in test [1] and 43000 nM in test [2].

Turning to `CC[C@@H](C)[C@@H](CN[C@@H](Cc1ccccc1)C(=O)N[C@@H](CCSC)C(=O)O)NC[C@@H](N)CS`, the figures for the 50% inhibitory concentration (IC50) in test [1] and in test [2] were 4.8 nM and 5750 nM, respectively.

As to `CC[C@@H](C)[C@@H](CN(Cc1ccccc1)[C@@H](Cc1ccccc1)C(=O)N[C@@H](CCSC)C(=O)O)NC[C@@H](N)CS`, the 50% inhibitory concentration (IC50) in test [1] is 1400 nM.

Regarding `CC[C@@H](C)[C@@H](CN(C)[C@@H](Cc1ccccc1)C(=O)N[C@@H](CCSC)C(=O)O)NC[C@@H](N)CS`, the IC50 in test [1] was determined as 42 nM.

Turning to `CC[C@@H](C)[C@@H](CN(CC(=O)N[C@@H](CCSC)C(=O)O)Cc1ccccc1)NC[C@@H](N)CS`, the 50% inhibitory concentration (IC50) in test [1] was 1.2 nM; in test [2] it was 450 nM.

As for `CC[C@@H](C)[C@@H](C(=O)N[C@H]1CCOC1=O)N(C)C[C@@H](NC[C@@H](N)CS)[C@H](C)CC`, in test [3], the CTE was found to be 500 µM. Besides, in test [4], the IC50 stood at 25000 nM. The MIC in test [5] was determined as 500 µM (≈ 208 µg/mL).

In the case of `CC[C@@H](C)[C@@H](CN(CC(=O)N[C@@H](CCO)C(=O)O)Cc1cccc2ccccc12)NC[C@@H](N)CS`, the half-inhibitory concentration (IC50) in test [1] came to 0.123 nM; in test [2], 10 nM.

On to `CC[C@@H](C)[C@@H](CN(CC(=O)N[C@@H](CCSC)C(=O)OC)Cc1cccc2ccccc12)NC[C@@H](N)CS`, for which the CTE in test [3] was determined as 5 µM. For the same molecule, the half-maximal inhibitory concentration (IC50) in test [4] worked out at 500 nM. Also, the values for the minimum inhibitory concentration (MIC) in test [5] and in test [6] were 2.5 µM (≈ 1.37 µg/mL) and > 5 µM, respectively.

On to `CC[C@@H](C)[C@@H](CN[C@@H](Cc1ccccc1)C(=O)N[C@@H](CCO)C(=O)O)NC[C@@H](N)CS`, for which the half-inhibitory concentration (IC50) came out at 10000 nM in test [2] and 26 nM in test [7].

With `CCC[C@H](NC[C@@H](NC[C@@H](N)CS)[C@H](C)CC)C(=O)N[C@@H](CCO)C(=O)O`, the IC50 was 10000 nM in test [2] and 27 nM in test [8].

Regarding `CC[C@@H](C)[C@@H](CN(C)CC(=O)N[C@@H](CCO)C(=O)O)NC[C@@H](N)CS`, the 50% inhibitory concentration (IC50) in test [2] was 10000 nM; in test [8], 83 nM.

In the case of `CC[C@@H](C)[C@@H](CN(C)[C@H](C(=O)N[C@@H](CCSC)C(=O)O)[C@@H](C)CC)NC[C@@H](N)CS`, the half-inhibitory concentration (IC50) in test [1] came to 25 nM; in test [2], 4700 nM.

Turning to `CC[C@@H](C)[C@@H](CN[C@H](C(=O)N[C@@H](CCSC)C(=O)O)[C@@H](C)CC)NC[C@@H](N)CS`, the concentration for half-maximal inhibition (IC50) in test [1] came to 30 nM.

As for `CC[C@@H](C)[C@H](NC[C@@H](NC[C@@H](N)CS)[C@H](C)CC)C(=O)N[C@H]1CCOC1=O`, the CTE in test [3] is >1000 µM. The molecule also had a concentration for half-maximal inhibition (IC50) in test [4] of 100000 nM. Besides, the figures for the minimum inhibitory concentration (MIC) in test [5] and in test [6] were 1000 µM (≈ 403 µg/mL) and > 1000 µM, respectively.

With `CC[C@@H](C)[C@@H](CN(CC(=O)N[C@@H](CCSC)C(=O)O)Cc1ccccc1)NCCCS`, the values for the IC50 in test [1] and in test [2] were 2.2 nM and 39000 nM, respectively.

As for `CC[C@H](C)[C@H](NC[C@@H](NC[C@@H](N)CS)[C@@H](C)CC)C(=O)N[C@@H](CCO)C(=O)O`, the IC50 in test [1] turned out to be 20 nM.

Turning to `CCC(C)[C@@H](CN(CC(=O)N[C@@H](CCSC)C(=O)OC)Cc1ccccc1)NC[C@@H](N)CS` (stereo partly specified), the CTE in test [3] was determined as 10 µM. The molecule also gave a half-maximal inhibitory concentration (IC50) in test [4] of 100 nM.
